For assay [1], the system named is Tritrichomonas suis. Briefly: The minimum lethal concentration (MLC) against Trichomonas foetus. In kind it is functional. The method in brief: (§1)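 Broth microdilution in Kupferberg's medium (pH 7.2); compounds serially diluted 200–0.2 µg/mL in duplicate; each well inoculated with T. foetus at 15 parasites/mm3 in broth, overlaid with sterile mineral oil; 30 °C for 48 h; wells examined microscopically for viable parasites; MLC = lowest concentration without viable parasites; single values reflect consistent duplicate end points.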

Assay [2] is filed under the species Mesocricetus auratus. Put plainly: Value is expressed as the ratio of (Tritrichomonas foetus infected) animals cured / total number(15) infected at day 1 post treatment after 4 days of treatment.
Assay [3] is filed under the species Mesocricetus auratus. Briefly: Value is expressed as the ratio of (Tritrichomonas foetus infected) animals cured / total number(15) infected at day 4 post treatment after 4 days of treatment.
The species entered for assay [4] is Mesocricetus auratus. Briefly: Value is expressed as the ratio of (Tritrichomonas foetus) animals cured / total number(5) infected at day 4 post treatment after 4 days of treatment.
Assay [5] has as its system Cricetinae gen. sp. Put plainly: Value is expressed as the ratio of (Tritrichomonas foetus) animals cured / total number(5) infected at day 1 post treatment after 4 days of treatment. Format: functional, Cricetulus griseus. The gist of the method:
(§2)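 From day 3 postinfection, animals got one daily intravaginal 2% (w/w) propylene glycol cream dose plus two daily sc suspension doses (100 mg/kg) for 4 days. Vaginal washings (Kupferberg's medium) were taken days 1 and 4 posttreatment and checked microscopically for viable parasites.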

The test system of assay [6] is Cricetinae gen. sp. Briefly: Value is expressed as the ratio of (Tritrichomonas foetus infected) animals cured / total number(5) infected at day 4 post treatment after 4 days of treatment. In kind it is functional, Cricetulus griseus. The method in brief: as §2
The subject of assay [7] is Cricetinae gen. sp. Put plainly: Value is expressed as the ratio of (Tritrichomonas foetus infected) animals cured / total number(5) infected at day 1 post treatment after 4 days of treatment. In kind it is functional, Cricetulus griseus. The method in brief: as §2
Assay [8] deals with Tritrichomonas suis. Put plainly: The minimum lethal concentration (MLC) is determined in Trichomonas foetus. Format: functional. The gist of the method:
as §1

Each structure is given as a SMILES string. Values after ≈ are worked out from the molar mass of the structure shown.

With `O=C([N-]c1c(-c2ccccc2)sc2cccc[n+]12)c1ccccc1`, the MLC with Tritrichomonas suis [1] was above 200 µg/mL. With `Cc1ncc([N+](=O)[O-])n1CCO` [METRONIDAZOLE], the Activity in the assay filed under Mesocricetus auratus [2] and in the assay listed under Mesocricetus auratus [3] was 15 each time. Consider `COc1ccc(-c2sc3cccc[n+]3c2[S-])cc1`, for which, in the assay on Tritrichomonas suis [1], the MLC was above 200 µg/mL. `Nc1ccc[n+]2c([O-])c(-c3ccccc3)sc12` yielded an MLC with Tritrichomonas suis [1] of 200 µg/mL (≈ 825 µM). As for `[O-]c1c(-c2ccccc2)sc2nccc[n+]12`, the MLC with Tritrichomonas suis [1] is above 200 µg/mL. Same read-out and setting: in the case of `[O-]c1c(/C=C/c2ccccc2)sc2cccc[n+]12` it was 200 µg/mL (≈ 789 µM). On the same count and under the same terms, in the case of `[S-]c1c(-c2ccccc2)sc2cccc[n+]12` it was above 200 µg/mL; in that of `Br.[NH-]c1c(-c2ccccc2)sc2cccc[n+]12`, above 200 µg/mL; in that of `Nc1ccc2sc(-c3ccccc3)c([O-])[n+]2c1`, 100 µg/mL (≈ 413 µM). Regarding `Nc1ccc(-c2sc3cccc[n+]3c2[O-])cc1`, the MLC in the assay on Tritrichomonas suis [1] turned out to be 1.6 µg/mL (≈ 6.6 µM). Besides, the Activity in the assay filed under Mesocricetus auratus [4] and in the assay on Cricetinae gen. sp. [5] was 0 throughout. In the assay with Tritrichomonas suis [1], `Cc1cc[n+]2c([O-])c(-c3ccccc3)sc2c1` registered an MLC of 200 µg/mL (≈ 829 µM).

In the case of `O=C([O-])C(Sc1ccccn1)c1ccccc1.[Na+]` (stereo unspecified), the Activity with Cricetinae gen. sp. [6] and in the assay on Cricetinae gen. sp. [7] was 0 each time. In the assay on Tritrichomonas suis [1], the MLC was above 200 µg/mL. Take `CC(=O)Nc1ccc(-c2sc3cccc[n+]3c2[O-])cc1`: the MLC with Tritrichomonas suis [1] was above 200 µg/mL.

In the case of `[O-]c1c(-c2ccccc2)oc2cccc[n+]12`, the MLC in the assay on Tritrichomonas suis [1] is above 200 µg/mL. Besides, the Activity in the assay filed under Mesocricetus auratus [4] and in the assay on Cricetinae gen. sp. [5] was 0 throughout.

The compound `[O-]c1c(-c2ccccn2)sc2cccc[n+]12` showed an MLC in the assay with Tritrichomonas suis [1] of 25 µg/mL (≈ 110 µM). Also, the Activity in the assay listed under Mesocricetus auratus [4] came out at 0; in the assay on Cricetinae gen. sp. [5], 1. Regarding `CCOC(=O)C(Sc1ccccn1)c1ccccc1` (stereo unspecified), the Activity with Cricetinae gen. sp. [6] and in the assay with Cricetinae gen. sp. [7] was 0 each time. The compound further returned an MLC in the assay with Tritrichomonas suis [1] above 200 µg/mL. In the case of `O=[N+]([O-])c1ccc2sc(-c3ccccc3)c([O-])[n+]2c1`, the MLC with Tritrichomonas suis [1] came out at 200 µg/mL (≈ 735 µM). Still for that read-out and setting: in the case of `[O-]c1c(-c2ccccc2)sc2c(O)ccc[n+]12` it was above 200 µg/mL. Same read-out and setting: for `CC(=O)[N-]c1c(-c2ccccc2)sc2cccc[n+]12` the value was above 200 µg/mL. Take `OC1=C(c2ccccc2)SC(c2ccccc2)N1c1ccccc1` (stereo unspecified): the MLC in the assay with Tritrichomonas suis [8] was above 200 µg/mL. Turning to `[O-]c1c(-c2ccccc2Cl)sc2cccc[n+]12`, the MLC with Tritrichomonas suis [1] was determined as 100 µg/mL (≈ 382 µM). The Activity in the assay filed under Mesocricetus auratus [4] and in the assay with Cricetinae gen. sp. [5] was 0 each time. In turn, `CC(C)(C)c1ccc(-c2sc3cccc[n+]3c2[O-])cc1` returned an MLC in the assay with Tritrichomonas suis [1] of 25 µg/mL (≈ 88.2 µM). `[O-]c1c(-c2ccncc2)sc2cccc[n+]12` yielded an MLC in the assay with Tritrichomonas suis [1] of 50 µg/mL (≈ 219 µM). Moreover, the values for the Activity in the assay filed under Mesocricetus auratus [4] and with Cricetinae gen. sp. [5] were 0 and 4, respectively.

`[O-]c1c(Sc2ccc(Cl)cc2)sc2cccc[n+]12` came in with an MLC in the assay with Tritrichomonas suis [1] above 200 µg/mL. As to `[O-]c1c(-c2ccc(Cl)cc2)sc2cccc[n+]12`, the MLC in the assay with Tritrichomonas suis [1] worked out at 25 µg/mL (≈ 95.5 µM). The Activity in the assay filed under Mesocricetus auratus [4] and in the assay on Cricetinae gen. sp. [5] was 0 each time. As for `[O-]c1c(-c2ccccc2)sc2ccc3ccccc3[n+]12`, the MLC in the assay on Tritrichomonas suis [1] is above 200 µg/mL. Turning to `O=[N+]([O-])c1ccc[n+]2c([O-])c(-c3ccccc3)sc12`, the MLC in the assay on Tritrichomonas suis [1] came to 0.8 µg/mL (≈ 2.94 µM). Moreover, the Activity in the assay filed under Mesocricetus auratus [4] and in the assay with Cricetinae gen. sp. [5] was 0 throughout. In turn, `Cc1cccc2sc(-c3ccccc3)c([O-])[n+]12` had an MLC in the assay with Tritrichomonas suis [1] above 200 µg/mL. In turn, `[S-]c1c(-c2ccc(Cl)cc2)sc2cccc[n+]12` yielded an MLC in the assay on Tritrichomonas suis [1] above 200 µg/mL. Still for that read-out and setting: for `[O-]c1c(-c2ccccc2)sc2sc3ccccc3[n+]12` the value was above 200 µg/mL. For the compound `[O-]c1c(-c2ccccc2)sc2cccc[n+]12`, in the assay with Tritrichomonas suis [1], the MLC amounted to 12.5 µg/mL (≈ 55 µM). The Activity in the assay listed under Mesocricetus auratus [4] and in the assay with Cricetinae gen. sp. [5] was 0 throughout. Regarding `O=[N+]([O-])c1ccccc1-c1sc2cccc[n+]2c1[O-]`, the MLC in the assay on Tritrichomonas suis [1] was 25 µg/mL (≈ 91.8 µM). On the same count and under the same terms, in the case of `Nc1ccccc1-c1sc2cccc[n+]2c1[O-]` it was 3.12 µg/mL (≈ 12.9 µM). The compound `CN(C)c1ccc(-c2sc3cccc[n+]3c2[O-])cc1` gave an MLC in the assay with Tritrichomonas suis [1] of 0.8 µg/mL (≈ 2.96 µM). In addition, the Activity in the assay filed under Mesocricetus auratus [4] and in the assay with Cricetinae gen. sp. [5] was 0 throughout.

As to `Cc1ccc(-c2sc3cccc[n+]3c2[O-])cc1`, the MLC in the assay on Tritrichomonas suis [1] came to 12.5 µg/mL (≈ 51.8 µM). Besides, the Activity in the assay listed under Mesocricetus auratus [4] and in the assay with Cricetinae gen. sp. [5] was 0 each time.

Consider `[O-]c1c(-c2ccccc2)sc2cncc[n+]12`, for which the MLC in the assay with Tritrichomonas suis [1] is above 200 µg/mL. On the same count and under the same terms, for `CC(=O)Nc1cccc(-c2sc3cccc[n+]3c2[O-])c1` the value was 200 µg/mL (≈ 703 µM). Still for that read-out and setting: in the case of `Nc1cccc(-c2sc3cccc[n+]3c2[O-])c1` it was 12.5 µg/mL (≈ 51.6 µM); in that of `O=[N+]([O-])c1cccc(-c2sc3cccc[n+]3c2[O-])c1`, above 200 µg/mL. Regarding `O=[N+]([O-])c1ccc(-c2sc3cccc[n+]3c2[O-])cc1`, the MLC in the assay with Tritrichomonas suis [1] is above 200 µg/mL. In the case of `COc1ccc(-c2sc3cccc[n+]3c2[O-])cc1`, the MLC in the assay on Tritrichomonas suis [1] is 6.25 µg/mL (≈ 24.3 µM). Further, the Activity in the assay filed under Mesocricetus auratus [4] and with Cricetinae gen. sp. [5] was 0 throughout.

Take `[O-]c1c(-c2cccnc2)sc2cccc[n+]12`: in the assay on Tritrichomonas suis [1], the MLC worked out at 12.5 µg/mL (≈ 54.8 µM). Further, the Activity in the assay listed under Mesocricetus auratus [4] and with Cricetinae gen. sp. [5] was 0 each time.

Values taken from ChEMBL document CHEMBL1122847, “Antitrichomonal activity of mesoionic thiazolo[3,2-a]pyridines” (1985).
